Compounds with a hit are over-represented: about 1.8% of the library has one in this group of screens.
thrombin 1536 = human alpha-thrombin inhibitors, primary screen, counter-screen for coagulation protease inhibitor project, biochemical, 1536-well, fluorogenic AMC substrate; inhibition, % at 5 µM; AID 1046, 2008; Boc-VPR-AMC fluorogenic substrate cleavage; 220,000 compounds, 0.26% hits; Prothrombin (Homo sapiens), P00734;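 active = inhibition at or above 40%; inactive = inhibition below 40%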;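 note: 0% = enzyme with no compound and 100% = wells without enzyme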
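Test system: human alpha-thrombin; medium: pH 7.5 Tris-saline with Tween 20; times: reaction at room temperature; signal: AMC fluorescence at 355 nm excitation and 460 nm emission; also added: Boc-VPR-AMC substrate, 15 µM final; dosing: one concentration per compound, 5 µM, with 0.2% DMSO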
FXIa inh = human FXIa protease inhibitors, primary screen, biochemical, 1536-well; purified FXIa, Boc-Glu-Ala-Arg-AMC fluorogenic substrate; Coagulation factor XI (Homo sapiens), P03951; inhibition, % at 5 µM; 220,000 compounds, 0.14% hits;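 active = inhibition of at least 40%; inactive = inhibition below 40%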;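 note: fluorescence of freed AMC excited at 355 nm; 0% = enzyme without compound and 100% = no enzyme blank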
Platelet DG rel = inhibitors of platelet dense granule secretion, primary screen, cell-based, MLPCN, human platelets | human platelet-rich plasma, SFLLRN dense granule ATP release, luminescence | inhibition, %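 (compounds screened at 7.5 µM in platelet-rich plasma)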 | 300,000 compounds, 0.22% hits | AID 1663, 2009;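 active = mean replicate score, as percent of positive control, at or above 50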
Wee1 stabilizer = Wee1 degradation inhibitors, primary screen, cell-based, HeLa, Wee1K328M-luciferase, luminescence | HeLa Luc-Wee1K328M stability; 100% = proteasome inhibitor MG132 effect | reporter increase, % at 5 µM | 220,000 compounds, 1.2% hits;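 active = activation above the mean of all tested compounds plus 3 SD, set per screening run, cut at about 8.8% in these data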;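 note: cells exposed to compound for 20 h before luminescence read; 0% = DMSO alone and 100% = MG132 at 30 µM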
FXIIa inh 1536 = human FXIIa protease inhibitors, primary screen, biochemical, 1536-well. purified FXIIa, Boc-QGR-AMC fluorogenic substrate, 2 h. inhibition, % at 5 µM. 220,000 compounds, 0.3% hits. Coagulation factor XII (Homo sapiens), P00748; in the data active = inhibition above about 40%;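 note: 0% = enzyme with no compound and 100% = blank without enzyme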
Target sequence (P00748 20-372 limits assumed): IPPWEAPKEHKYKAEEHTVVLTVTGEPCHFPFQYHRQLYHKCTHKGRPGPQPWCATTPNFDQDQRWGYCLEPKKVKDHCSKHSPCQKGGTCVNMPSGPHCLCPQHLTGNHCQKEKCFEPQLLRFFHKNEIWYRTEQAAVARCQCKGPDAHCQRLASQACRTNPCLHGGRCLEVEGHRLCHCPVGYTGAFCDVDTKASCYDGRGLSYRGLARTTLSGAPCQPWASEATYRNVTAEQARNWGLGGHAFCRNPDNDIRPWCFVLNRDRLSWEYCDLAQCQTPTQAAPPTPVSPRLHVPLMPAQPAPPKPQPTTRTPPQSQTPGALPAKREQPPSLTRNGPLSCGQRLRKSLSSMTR
Target sequence (P00748 373-615 limits assumed): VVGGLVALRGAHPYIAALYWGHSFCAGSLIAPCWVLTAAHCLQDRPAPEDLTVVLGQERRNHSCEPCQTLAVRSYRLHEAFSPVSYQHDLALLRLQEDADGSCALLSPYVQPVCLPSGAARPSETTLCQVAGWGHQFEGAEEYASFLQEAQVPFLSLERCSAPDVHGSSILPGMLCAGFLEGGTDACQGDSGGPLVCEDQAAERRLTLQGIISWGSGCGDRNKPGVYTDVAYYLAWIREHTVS
hK5 inh = human KLK5 protease inhibitors, primary screen, biochemical, 1536-well; recombinant hK5, fluorogenic AMC substrate cleavage; inhibition, % at 5 µM; 210,000 compounds, 0.59% hits;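 active = inhibition of 40% or more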;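 note: 0% = enzyme controls without compound and 100% = no-enzyme blanks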
* = called active by the depositor.

Results for CC(C)N(Cc1ccccc1)C(=S)NC1CCCCC1 ?
thrombin 1536: 3.0; FXIa inh: 42.0*; Platelet DG rel: 12.8; Wee1 stabilizer: 0.2; FXIIa inh 1536: 102.0*; hK5 inh: 21.2

How did O=S(=O)(c1cccc(COc2c(Cl)cccc2Cl)c1)N1CCOCC1 do in these assays?
Platelet DG rel: -6.8

How did CC(=O)Nc1ccc(/C=C/c2noc(-c3ccccc3O)n2)cc1 do in these assays?
Platelet DG rel: -3.0

What do the screens show for `Cc1ccc(NC(=O)CSc2nnc(COc3ccc(C#N)cc3)n2-c2ccccc2)cc1C`?
thrombin 1536: 22.9; FXIa inh: 7.5; Platelet DG rel: -3.1; Wee1 stabilizer: 0.0; FXIIa inh 1536: 7.7; hK5 inh: 45.5*

How did CCOC(=O)c1cnc2ccc(OCC)cc2c1NCc1ccccc1OC do in these assays?
thrombin 1536: 0.3; FXIa inh: 2.1; Platelet DG rel: 20.3; Wee1 stabilizer: 2.8; FXIIa inh 1536: 10.2; hK5 inh: -20.8

What do the screens show for `CC(C)Oc1cccc(-c2cc(C(=O)N3CCN(c4ncccn4)CC3)c3ccccc3n2)c1`?
thrombin 1536: 1.7; FXIa inh: -1.7; Platelet DG rel: 2.5; Wee1 stabilizer: 9.3*; FXIIa inh 1536: 8.7; hK5 inh: -3.1

Results for COc1ccc(NC(=O)c2sc3nc(N4CCOCC4)c4c(c3c2N)CC(C(C)C)OC4)c(OC)c1 (stereo not drawn) ?
Platelet DG rel: -1.0

Results for CCOc1ccc(NC(=O)C2CCCN(S(=O)(=O)c3cnc[nH]3)C2)cc1 (stereo not drawn) ?
Platelet DG rel: -17.1

What do the screens show for `C/C(=C\c1ccccc1)C(=O)Nc1nccs1`?
thrombin 1536: -4.5; FXIa inh: -2.5; Platelet DG rel: -9.4; Wee1 stabilizer: -1.4; FXIIa inh 1536: 3.3; hK5 inh: -3.5

Results for Cc1cccc(NC2CCCCC2NS(=O)(=O)c2ccccc2)c1 (stereo not drawn) ?
Platelet DG rel: -10.0

How did COCC(=O)n1nc(-c2ccc(Cl)cc2)nc1NCc1ccc(F)cc1 do in these assays?
thrombin 1536: 51.4*; FXIa inh: 1.4; Platelet DG rel: 0.8; Wee1 stabilizer: -1.2; FXIIa inh 1536: 12.4; hK5 inh: -8.8

What do the screens show for `CCN(c1ccccc1)S(=O)(=O)c1cccc(C(=O)NCc2ccccn2)c1`?
Platelet DG rel: -1.3

How did COc1ccccc1N1CCN(c2ccc3ccccc3n2)CC1 do in these assays?
Platelet DG rel: 17.8

What do the screens show for `COc1ccccc1/C=C(\NC(=O)c1ccc(OC)c(OC)c1)C(=O)Nc1cc([N+](=O)[O-])ccc1C`?
thrombin 1536: 2.3; FXIa inh: 2.7; Platelet DG rel: -2.2; Wee1 stabilizer: 10.4*; FXIIa inh 1536: 6.7; hK5 inh: -25.2

What do the screens show for `CCc1ccccc1N/C(=N\S(=O)(=O)c1ccccc1)C(F)(F)F`?
thrombin 1536: -3.9; FXIa inh: 5.8; Platelet DG rel: 2.3; Wee1 stabilizer: 10.2*; FXIIa inh 1536: 13.7; hK5 inh: -21.1

Results for Cc1cccc(-c2nsc(SCC(=O)NCC3CCCO3)n2)c1 (stereo not drawn) ?
thrombin 1536: -10.5; FXIa inh: -7.9; Platelet DG rel: 3.7; Wee1 stabilizer: 9.5*; FXIIa inh 1536: 5.3; hK5 inh: -2.9

What do the screens show for `Cc1nc2sccn2c(=O)c1S(=O)(=O)NCC(C)c1ccccc1` (stereo not drawn)?
Platelet DG rel: 57.8*

What do the screens show for `Cc1cc(NC(=O)c2ccc3c(c2)OCO3)ccc1NC(=O)c1ccco1`?
thrombin 1536: -0.7; FXIa inh: 9.8; Platelet DG rel: 74.9*; Wee1 stabilizer: 1.2; FXIIa inh 1536: 10.9; hK5 inh: -6.8

Results for Nc1c(C(=O)N/N=C/c2cccnc2)cnn1-c1ccccc1 ?
thrombin 1536: 12.5; FXIa inh: 6.5; Platelet DG rel: 14.7; Wee1 stabilizer: 9.6*; FXIIa inh 1536: 18.9; hK5 inh: 12.3

How did Cc1cccc(C)c1NC(=O)C(=O)NCC1CCCN1S(=O)(=O)c1cccs1 (stereo not drawn) do in these assays?
Platelet DG rel: 38.4

Results for O=C(OCc1ccccc1)c1cccc(-c2nnc(-c3ccccc3)o2)c1 ?
thrombin 1536: 0.3; FXIa inh: -2.2; Platelet DG rel: -1.0; Wee1 stabilizer: 0.2; FXIIa inh 1536: -8.4; hK5 inh: -3.2

How did O=C(COC(=O)c1cc2ccccc2oc1=O)Nc1ccc(F)cc1F do in these assays?
thrombin 1536: -9.8; FXIa inh: -5.1; Platelet DG rel: 0.1; Wee1 stabilizer: 0.6; FXIIa inh 1536: -1.9; hK5 inh: 13.2

Results for CSc1nc2n(n1)C(C)C1=C(CCCC1=O)N2 (stereo not drawn) ?
thrombin 1536: -4.5; FXIa inh: -5.8; Platelet DG rel: 11.9; Wee1 stabilizer: 9.2*; FXIIa inh 1536: 5.4; hK5 inh: -15.7

Results for O=C(O)CC(=O)Nc1ccc(Oc2ccc(C(F)(F)F)cn2)c(Cl)c1 ?
thrombin 1536: 0.4; FXIa inh: 3.6; Platelet DG rel: -2.7; Wee1 stabilizer: 9.2*; FXIIa inh 1536: 9.9; hK5 inh: 0.0

Results for CCn1c(-c2c(Cl)c(C)nn2C)n[nH]c1=S ?
thrombin 1536: 15.9; FXIa inh: -0.3; Platelet DG rel: 12.1; Wee1 stabilizer: -3.0; FXIIa inh 1536: 16.9; hK5 inh: 55.5*

What do the screens show for `O=C(NCCCN1CCCC1)C1CCN(C(=O)c2cc3sccc3n2Cc2ccc(F)cc2)CC1`?
thrombin 1536: 4.6; FXIa inh: 25.7; Platelet DG rel: -2.4; Wee1 stabilizer: 1.3; FXIIa inh 1536: 35.6; hK5 inh: 0.0

Results for C=CCn1c(SCC(=O)Nc2cc(C)c(Cl)cc2OC)nnc1-c1ccco1 ?
thrombin 1536: -7.5; FXIa inh: 0.3; Platelet DG rel: 0.8; Wee1 stabilizer: 0.4; FXIIa inh 1536: -1.8; hK5 inh: -26.3

How did CC12CCC(C(=O)NNc3ccccc3)(OC1=O)C2(C)C (stereo not drawn) do in these assays?
thrombin 1536: -3.5; FXIa inh: 2.8; Platelet DG rel: -1.5; Wee1 stabilizer: 4.2; FXIIa inh 1536: 8.3; hK5 inh: 5.3

Results for O=C(NCc1nc2ccccc2[nH]1)C1=C[C@H](C2CC2)C[C@H](OCc2ccc(CO)cc2)O1 ?
thrombin 1536: -1.6; FXIa inh: -1.3; Platelet DG rel: -4.4; FXIIa inh 1536: 7.5; hK5 inh: -1.7

Bioassay records from PubChem.
